Measurements from ChEMBL document CHEMBL4321861, “An Underlying Mechanism of Dual Wnt Inhibition and AMPK Activation: Mitochondrial Uncouplers Masquerading as Wnt Inhibitors” (J Med Chem, 2019).
pIC50: −log10 of the molar value. Activity calls are given as the source filed them. The calls are words filed in the database; no cut-off is given here.

Tests used:
[1] = tested on: DLD-1; assay: Cytotoxicity against human DLD1 cells assessed as reduction in cell viability by Vi-Cell XR cell viability analyzer-based assay; assay type: functional
How it was run: (§1)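 Colon cancer cells plated at 3.5×10^4 per well in 12-well plates. LS174T were in EMEM + 10% FBS; DLD-1 were in DMEM + 10% FBS. After 24 h, compound in DMSO added (DMSO control). Cell number and viability counted on a Vi-Cell XR analyzer. Triplicate wells.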

[2] = molecular target: T1, AMP-activated protein kinase, AMPK (Homo sapiens) (UniProt P54646+O43741+P54619+Q9UGJ0+Q9Y478+Q13131+Q9UGI9); assay: Activation of AMPK in human LS174T cells assessed as increase in AMPK phosphorylation at T172 residue at 3 uM by Western blot analysis; assay type: cell-based
How it was run: (§2)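 Cells lysed in 50 mM HEPES, 100 mM NaCl, 2 mM EDTA, 1% glycerol, 50 mM NaF, 1 mM Na3VO4, 1% Triton X-100 with protease inhibitors. Western blot probed for total and phospho-AMPK and total and phospho-ACC, with actin loading control. Compounds given in DMSO. At least three independent repeats.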

[3] = species: Homo sapiens; assay: Inhibition of Wnt in human SW620 cells assessed as reduction in Axin2 expression at 1 uM by Western blot analysis; assay type: cell-based
How it was run: (§3)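 Colorectal cancer cells (DLD-1, LS174T, SW620) treated with a compound dose series in DMSO. Lysates immunoblotted for Axin2, c-Myc and cyclin D1. At least three independent repeats.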

[4] = tested on: LS174T; assay: Induction of mitochondrial membrane potential disruption in human LS174T cells measured after 2 hrs by TMRM staining based fluorescence microscopic analysis; conditions: Mitochondria
How it was run: (§4)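 Cells grown one day in 24-well plates: DLD-1 in DMEM + 10% serum, LS174T in RPMI1640 + 5% serum. Treated 2 h with compound in DMSO or DMSO, then stained with 100 nM TMRM for 15 min. Rinsed once with PBS and imaged by fluorescence microscopy at 568 nm.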

[5] = tested on: LS174T; assay: Inhibition of Wnt in human LS174T cells assessed as reduction in cyclin-D1 expression at 1 uM by Western blot analysis; assay type: cell-based; how it was run: as §3
[6] = molecular target: T1, AMP-activated protein kinase, AMPK (Homo sapiens); assay: Activation of AMPK in human LS174T cells assessed as […] phosphorylation at S79 residue at 3 uM by Western blot analysis; assay type: cell-based; how it was run: as §2
[7] = tested on: LS174T; assay: Inhibition of Wnt in human LS174T cells assessed as reduction in c-Myc expression at 1 uM by Western blot analysis; assay type: cell-based; how it was run: as §3
[8] = species: Homo sapiens; assay: Inhibition of Wnt in human DLD1 cells assessed as reduction in cyclin-D1 expression at 1 to 3 uM by Western blot analysis; assay type: cell-based; how it was run: as §3
[9] = species: Homo sapiens; assay: Inhibition of Wnt in human SW620 cells assessed as reduction in cyclin-D1 expression at 1 uM by Western blot analysis; assay type: cell-based; how it was run: as §3
[10] = tested on: HEK293; assay: Inhibition of LiCl-activated Wnt signaling in HEK293 cells at 0.3 to 3 uM by TOPFlash reporter gene assay; assay type: cell-based; conditions: Homo sapiens
How it was run: (§5)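 Stable HEK293T Super 8xTOPFlash reporter line (pGL4.83 backbone, puromycin-selected), stimulated with 25 mM LiCl to stabilize β-catenin. Treated with compound in DMSO or DMSO. Luciferase read in 96- or 24-well format. AMPK inhibitor compound C used at 5 μM where applied. At least three independent repeats.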

[11] = species: Homo sapiens; assay: Inhibition of Wnt in human SW620 cells assessed as reduction in c-Myc expression at 1 uM by Western blot analysis; assay type: cell-based; how it was run: as §3
[12] = tested on: LS174T; assay: Inhibition of Wnt in human LS174T cells assessed as reduction in Axin2 expression at 1 uM by Western blot analysis; assay type: cell-based; how it was run: as §3
[13] = tested on: HEK293; assay: Effect on FOP reporter expression in LiCl-induced HEK293T cells incubated for 24 hrs by luciferase reporter gene assay; assay type: functional, cell-based; conditions: Homo sapiens
How it was run: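 HEK293T cells transiently transfected with Super 8x TOPFlash or 8x FOPFlash plus control Renilla reporter. Wnt signaling activated with LiCl or Wnt3A. Cells treated with DMSO or compound in DMSO. Luciferase activity read.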

[14] = tested on: HEK293; assay: Inhibition of LiCl-activated Wnt signaling in HEK293 cells at 3 uM in presence of AMPK inhibitor compound C by TOPFlash reporter gene assay; assay type: cell-based; conditions: Homo sapiens; how it was run: as §5
[15] = tested on: DLD-1; assay: Induction of mitochondrial membrane potential disruption in human DLD1 cells measured after 2 hrs by TMRM staining based fluorescence microscopic analysis; conditions: Mitochondria; how it was run: as §4
[16] = species: Homo sapiens; assay: Inhibition of Wnt in human DLD1 cells assessed as reduction in Axin2 expression at 1 to 3 uM by Western blot analysis; assay type: cell-based; how it was run: as §3
[17] = tested on: LS174T; assay: Cytotoxicity against human LS174T cells assessed as reduction in cell viability by Vi-Cell XR cell viability analyzer-based assay; assay type: functional; how it was run: as §1
[18] = species: Homo sapiens; assay: Inhibition of Wnt in human DLD1 cells assessed as reduction in c-Myc expression at 1 to 3 uM by Western blot analysis; assay type: cell-based; how it was run: as §3
[19] = tested on: Liver; assay: Uncoupling of mitochondrial oxidative phosphorylation in mouse liver mitochondria assessed as increase in oxygen consumption rate at 1 to 5 uM in presence of oligomycin A by seahorse XFe96 analyser based assay
How it was run: (§6)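 Mouse liver mitochondria isolated by differential centrifugation in mannitol/sucrose/HEPES/EGTA buffer, pH 7.2. Loaded at 6 μg/well in KCl/HEPES/MgCl2/KH2PO4 respiration buffer, pH 7.2, at 37 °C. OCR measured on XFe96.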

[20] = molecular target: T1, AMP-activated protein kinase, AMPK (Homo sapiens); assay: Activation of AMPK (unknown origin) assessed as increase in AMPK phosphorylation at T172 residue at 3 uM by Western blot analysis; assay type: protein-complex assay; how it was run: as §2
[21] = tested on: DLD-1; assay: Uncoupling of mitochondrial oxidative phosphorylation in human DLD1 cells assessed as increase in oxygen consumption rate at 3 uM in presence of oligomycin A by seahorse XFe96 analyser based assay; conditions: Mitochondria
How it was run: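 DLD-1 cells, about 3×10^4 per XF96 well, in XF medium with 25 mM glucose and 1 mM pyruvate. Mito stress sequence: oligomycin A 1 μM, then test compound 3 μM in DMSO in place of FCCP (FCCP 1 μM as control), then rotenone/antimycin A 1 μM each. Oxygen consumption rate recorded.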

[22] = molecular target: T1, AMP-activated protein kinase, AMPK (Homo sapiens); assay: Activation of AMPK (unknown origin) assessed as […] phosphorylation at S79 residue at 3 uM by Western blot analysis; assay type: protein-complex assay; how it was run: as §2
[23] = tested on: HEK293; assay: Inhibition of LiCl-activated Wnt signaling in HEK293 cells at 3 uM by TOPFlash reporter gene assay; assay type: cell-based; conditions: Homo sapiens; how it was run: as §5
[24] = tested on: Liver; assay: Uncoupling of mitochondrial oxidative phosphorylation in mouse liver mitochondria assessed as increase in oxygen consumption rate in presence of oligomycin A by seahorse XFe96 analyser based assay; how it was run: as §6
[25] = tested on: HEK293; assay: Inhibition of LiCl-activated Wnt signaling in HEK293 cells at 10 uM by TOPFlash reporter gene assay; assay type: cell-based; conditions: Homo sapiens; how it was run: as §5
[26] = tested on: HEK293; assay: Inhibition of LiCl-activated Wnt signaling in HEK293 cells by TOPFlash reporter gene assay; assay type: cell-based; conditions: Homo sapiens; how it was run: as §5
[27] = molecular target: T1, AMP-activated protein kinase, AMPK (Homo sapiens); assay: Activation of AMPK in human LS174T cells assessed as increase in AMPK phosphorylation at T172 residue by Western blot analysis; assay type: cell-based; how it was run: as §2
[28] = molecular target: T1, AMP-activated protein kinase, AMPK (Homo sapiens); assay: Activation of AMPK in human LS174T cells assessed as […] phosphorylation at S79 residue by Western blot analysis; assay type: cell-based; how it was run: as §2
[29] = tested on: HEK293; assay: Inhibition of LiCl-activated Wnt signaling in HEK293 cells at […] by TOPFlash reporter gene assay; assay type: cell-based; conditions: Homo sapiens
How it was run: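 Stable HEK293T line carrying Super 8xTOPFlash subcloned into pGL4.83 (hRlucP/Puro), selected with puromycin; Wnt signaling activated with 25 mM LiCl, compound added in DMSO (DMSO control); luciferase reporter readout. At least three independent repeats.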

[30] = tested on: LS174T; assay: Inhibition of glucose metabolism in human LS174T cells assessed as reduction in ATP level at 10 mM by luminescence assay; assay type: functional, cell-based

With O=C(Nc1ccc(C(F)(F)F)cc1)Nc1cc(F)c(F)c(F)c1 the pIC50 [1] was 6.27, the Activity [2] was “Active” and the inhibition [3] was “Active”. For the same compound, the Activity [4] was “Active”, the inhibition [5] was “Active” and the Activity [6] was “Active”. For the same compound, the inhibition [7] was “Active”, the inhibition [8] was “Active” and the inhibition [9] was “Active”. For the same compound, the inhibition [10] was “Active”, the inhibition [11] was “Active” and the inhibition [12] was “Active”. For the same compound, the Activity [13] was “inactive”, the inhibition [14] was “Active” and the Activity [15] was “Active”. For the same compound, the inhibition [16] was “Active”, the pIC50 [17] was 6.26 and the inhibition [18] was “Active”.
In the case of CN(c1ccc([N+](=O)[O-])c2ccccc12)S(=O)(=O)c1cc(Cl)ccc1Cl, the Activity [19] was “inactive”, the Activity [20] was “inactive” and the Activity [21] was “inactive”. For the same compound, the Activity [22] was “inactive” and the inhibition [23] was “inactive”.
With O=[N+]([O-])c1ccc(NS(=O)(=O)c2cc(Cl)ccc2Cl)c2ccccc12 the Activity [24] was “Dose-dependent effect”, the Activity [20] was “Active” and the Activity [22] was “Active”. The inhibition [23] was “Active”.
N#Cc1c(O)c2c(-c3ccc(-c4ccccc4O)cc3)csc2[nH]c1=O was tested, and the inhibition [25] was “inactive”.
O=C1[C@H](Cc2ccc(O)cc2)N2C(=O)CCN(C(=O)NCc3ccccc3)[C@H]2CN1Cc1cccc2ccccc12 was tested, and the inhibition [26] was “Active”, the Activity [27] was “inactive” and the Activity [28] was “inactive”.
In the case of OC[C@H]1OC(O)C[C@@H](O)[C@@H]1O (stereo partly drawn), the inhibition [29] was “Active” and the inhibition [30] was “Active”.
